Only some compounds are listed: those with a hit (about 1.6% of all), similar ones and a draw of the others.
EBV gp42 inh = Epstein-Barr virus gp42 inhibitors, primary screen, biochemical, uHTS, fluorescence polarization; Glycoprotein 42 (Epstein-Barr virus (strain AG876)), Q1HVG2; Fluorescence polarization binding assay, mP read-out; inhibition, % (tested at 21.74 µM); 220,000 tested, 0.42% active; AID 1085, 2008
Target sequence (Q1HVG2 whole entry, looked up): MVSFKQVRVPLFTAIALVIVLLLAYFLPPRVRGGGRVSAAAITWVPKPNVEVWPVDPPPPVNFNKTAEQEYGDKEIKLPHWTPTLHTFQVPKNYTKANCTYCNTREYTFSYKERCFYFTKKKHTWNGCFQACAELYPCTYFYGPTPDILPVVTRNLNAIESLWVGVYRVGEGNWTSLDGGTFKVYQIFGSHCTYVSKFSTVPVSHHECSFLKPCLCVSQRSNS
eIF4E-4G inh = eIF4E–eIF4G protein interaction inhibitors, primary screen, biochemical, uHTS, TR-FRET, eIF4GI fragment | AID 782, 2007 | 220,000 tested, 0.37% active | TR-FRET eIF4E-eIF4GI(517-606) binding, 2 h | inhibition, % at 21.7 µM;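 active means inhibition above about 30%, limit read from the data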
PKD1 kinase inh = inhibitors of human PKD1 kinase, biochemical, fluorescence polarization; Serine/threonine-protein kinase D1 (Homo sapiens), Q15139; PKD1 kinase fluorescence polarization assay; inhibition, % (no concentration beside the values); 200,000 tested, 0.056% active
14-3-3 Bad inh = inhibitors of 14-3-3 zeta/Bad binding, primary screen, biochemical, TR-FRET, bovine 14-3-3 zeta | 14-3-3 protein zeta/delta (Bos taurus), P63103 | 220,000 tested, 0.71% active | AID 781, 2007 | TR-FRET 14-3-3zeta/Dy647-pBad peptide displacement, 1 h | inhibition, % at 21.7 µM;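 active means inhibition above about 70%, limit read from the data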
RBBP9 inhibitor = human RBBP9 inhibitors, primary screen, biochemical, fluorescence polarization, FP-Rh probe, HTS; Serine hydrolase RBBP9 (Homo sapiens), O75884; recombinant RBBP9; inhibition, % at 7.94 µM; 220,000 tested, 0.2% active;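 active means inhibition above the campaign mean of all tested compounds plus 3 SD, cut at about 14% in these data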
Target sequence (O75884 whole entry, looked up): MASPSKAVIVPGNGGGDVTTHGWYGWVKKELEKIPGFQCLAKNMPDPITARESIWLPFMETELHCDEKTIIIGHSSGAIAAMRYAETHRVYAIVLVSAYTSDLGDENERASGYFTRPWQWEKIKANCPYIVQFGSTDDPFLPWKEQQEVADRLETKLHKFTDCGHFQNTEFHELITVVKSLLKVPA
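Measured by: FP readout at 525/598 nm; material: recombinant human RBBP9; also added: Serine-hydrolase probe FP-Rh, 375 nM pre-mixing; medium: Tris buffer pH 8.0, NaCl, Pluronic; replication: one well per compound; doses: one concentration, 7.94 µM nominal, 0.794% DMSO; timing: preincubation 30 min plus labeling 45 min at 25 °C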
Numbers stand for hits; 0 = inactive; - = not tested or not shown; + = active, no number; [ ] = remark or other dose. Unless noted, no stated cut-off is given here; in the data, active means inhibition above about 50%; inactive means the rest.

SMILES	EBV gp42 inh	eIF4E-4G inh	PKD1 kinase inh	14-3-3 Bad inh	RBBP9 inhibitor
CCOC(=O)C1CCCN(CC(=O)NC2CC2)C1 (stereo unspecified)	0	0	-	77	-
O=C(NN(CC(O)COc1ccccc1)CC(O)COc1ccccc1)c1ccccc1 (stereo unspecified)	0	0	-	0	0
O=S1(=O)CC2N=C(N(Cc3c(F)cccc3Cl)c3ccccc3F)SC2C1 (stereo unspecified)	0	0	0	0	0
CCC(C)n1ncn(-c2ccc(N3CCN(c4ccc(OCC5COC(Cn6cncn6)(c6ccc(Cl)cc6Cl)O5)cc4)CC3)cc2)c1=O (stereo unspecified)	0	0	-	0	0
O=c1[nH]ncc(N2CCCC2)c1Cl	0	81	0	0	0
O=C(CN1CCCCCC1)NCCc1ccc(F)cc1	0	0	0	74.9	0
COc1ccc(S(=O)(=O)N(C)C)cc1NCC(=O)Nc1cccc(C#N)c1	0	0	0	0	0
CC(=O)N(c1ccccc1C)C1CCCC1	0	0	0	0	0
CCN(CCO)C(=O)CC1C(=O)NCCN1Cc1c(F)cccc1Cl (stereo unspecified)	0	0	0	0	0
c1ccc(-c2ccnc3nc(N4CCN(c5ccccc5)CC4)nn23)cc1	72	0	0	0	0
OCC(CO)(CO)NC(=S)Nc1cc(Cl)cc(Cl)c1	0	97	-	0	0
CC(C)C(NC(=O)C12CC3CC(CC(C3)C1)C2)C(=O)NC1=NCCS1 (stereo unspecified)	0	40	0	0	0
C#CCOCCOCCOCCNc1nc(N2CCN(C(=O)[C@H]([C@@H](C)CC)n3cc(CCCN=C(N)N)nn3)CC2)nc(N2CCN(C(=O)[C@H](C)n3cc(CCCN=C(N)N)nn3)CC2)n1	0	0	0	75	0
CCCCC(c1nnnn1Cc1ccco1)N1CCN(C(=O)c2ccco2)CC1 (stereo unspecified)	0	0	0	84.6	0
CCN1CCN(CCCOc2ccccc2-c2ccccc2)CC1	0	0	0	70.5	0
CCOC(=O)Cn1c2ccc(OC)cc2c2nc3ccccc3nc21	63.9	0	0	0	0
O=C(Nc1ncc2c(n1)-c1ccccc1CC2)c1ccc(Cl)cc1	0	0	0	0	0
CCN(c1ccc(N=Cc2c(O)n(Cc3ccc(OC)cc3)c(=O)c3ccccc23)cc1)C(C)C	+	0	0	0	0
O=C(CCN1CCCCCC1)c1ccccc1	0	0	0	0	18
COCc1cc(C)nc(OCC(=O)N/N=C/c2ccc(-c3cc([N+](=O)[O-])ccc3C)o2)c1C#N	0	0	0	0	0
CC(=O)NCCNC(=O)c1ccc(CSc2ccc(Cl)cc2)cc1	0	0	0	0	0
CCn1nnnc1SCC(=O)Nc1cccc(NC(C)=O)c1	0	37[fluorescence artefact?]	0	0	0
Cc1ccccc1-n1c(C)nnc1SCC(=O)NC1CCCc2ccccc21 (stereo unspecified)	0	0	0	92[fluorescence artefact?]	0
Cc1ccc(N2C(=O)C3C(C2=O)C2C=CC3C23CC3)c([N+](=O)[O-])c1 (stereo unspecified)	0	0	0	0	0
C=CCn1c(N2CCOCC2)nc2c1c(=O)[nH]c(=O)n2C	0	0	0	0	0
SMILES	EBV gp42 inh	eIF4E-4G inh	PKD1 kinase inh	14-3-3 Bad inh	RBBP9 inhibitor
CCOC(=O)c1ccc(S(=O)(=O)NNC(=O)COc2cccc(C)c2)cc1	0	0	0	0	0
Cc1ccc(-n2c(N)c(C(N)=O)sc2=S)cc1	0	33.5[fluorescence artefact?]	0	0	0
COCCSc1ccccc1C(=O)Nc1cc(C)on1	0	51.6	0	0	0
CN(CC(=O)Nn1cnnc1)S(=O)(=O)c1ccccc1	0	0	0	73	0
COc1ccc(N=C2S/C(=C\c3ccc(OCC(=O)O)cc3)C(=O)N2CCc2c[nH]c3ccccc23)cc1	84	0	0	0	0
O=[N+]([O-])c1ccc(/C=N/n2c(CO)nc3ccccc32)s1	53	0	0	0	0
Cc1ccc(S(=O)(=O)/N=C2/C=C(Sc3ncn[nH]3)C(=O)c3ccccc32)cc1	0	34[fluorescence artefact?]	0	88[fluorescence artefact?]	0

Source: PubChem
